Compound activity as filed in PubChem BioAssay.
PGC1a acetyl up – compounds raising PGC1a acetylation signal, primary screen, PGC1a modulator project, cell-based, U2OS, AlphaScreen, signal-increasing mode; overnight; activation, % at 15.6 µM; actives 0.21% (n = 350,000); AID 651723, 2012;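 active = every replicate reaching activation of at least 50%, whatever the mean replicate activation; inconclusive = replicates that disagree or another doubt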;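 note: hits raise the AlphaScreen acetylation signal above neutral controls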
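System: flag-PGC1a/GCN5 U2OS cells / Input: 7000 cells/well / Compound: single test concentration per compound / Incubation: overnight compound treatment, 37 °C / Technique: AlphaScreen on lysates with anti-acetyl-lysine antibody, acceptor and donor beads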
G6PC hep suppr – suppressors of forskolin-stimulated G6PC mRNA, dose response, PGC-1a acetylation activator project, cell-based, hepatocytes, RT-qPCR, cherry-picked samples | shares compounds with PGC1a acetyl up | primary mouse hepatocytes | G6PC suppression (normalized activity, % of positive control; higher = more suppression), % at 26 µM | 240 tested, under 10 active | AID 743463, 2014;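 active = dose curves showing G6PC suppression whose half-maximal dose is at most twice the top valid dose; inconclusive = flat curves with moderate negative activity, or unreliable fits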;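 note: G6PC expression relative to GAPDH housekeeping gene as delta delta Ct; 0% = median of neutral control wells and 100% = median of positive control wells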
Hep PCK1 suppr – suppression of PCK1 mRNA in primary hepatocytes, dose response, PGC-1a acetylation activator project, cell-based, primary mouse hepatocytes, RT-qPCR, cherry-pick; 230 tested, under 10 active; shares compounds with PGC1a acetyl up; forskolin-stimulated; PCK1 expression decrease, unspecified at 26 µM;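 active = compounds lowering PCK1 expression whose fitted half-maximal concentration is at most twice the top tested dose; inconclusive = flat fit with moderate opposite-direction effect, or poor fit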;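 note: values are delta delta Ct of PCK1 relative to GAPDH; higher delta delta Ct means lower PCK1 expression so positive values indicate hits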
PGC1a hep suppr – suppression of PGC-1a mRNA in primary hepatocytes, dose response, PGC-1a acetylation activator project, cell-based, primary mouse hepatocytes, RT-qPCR, cherry-pick; shares compounds with PGC1a acetyl up; PGC-1a mRNA qPCR, forskolin; top dose 26 µM; max activity (PGC-1a expression decrease), %; 240 tested, under 10 active; AID 743467, 2014;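 active = compound lowering PGC-1a expression with fitted half-maximal concentration at most twice its top tested dose; inconclusive = flat curve with moderate opposite-direction effect, or poor fit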;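 note: 0% = neutral control wells median and 100% = positive control wells median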
Starred values were filed as active, the others as inactive; ? = inconclusive; / = no result shown; [ ] = another dose, or the depositor's remark. Only a sample is shown.

SMILES | PGC1a acetyl up | G6PC hep suppr | Hep PCK1 suppr | PGC1a hep suppr
CC(/C=C1\SC(=O)N(CCCC(=O)O)C1=O)=C\c1ccccc1 | -43 | / | / | /
O=C(CN1CCC(n2c(=O)[nH]c3ccccc32)CC1)NCc1ccc(Cl)s1 | / | -14 | -6.3 | 15
C=CCn1c(SCC(=O)Nc2ccc(C(=O)O)cc2)nnc1-c1cccnc1 | -40 | / | / | /
CCC(C)NCCOCCOc1ccc(C)cc1OC (stereo not drawn) | -50 | / | / | /
O=C(Cc1ccccc1)Nc1ccc(NC(=O)c2cccs2)cc1 | 312* | 43 | 3.3 | 42
Cc1noc(C)c1NC(=O)N(C)C[C@@H]1OCCCC[C@@H](C)Oc2ccc(N(C)C)cc2C(=O)N([C@@H](C)CO)C[C@H]1C | -59 | / | / | /
COc1ccc(N(C(=O)c2snc(C(N)=O)c2N)C(C(=O)NC2CCCCC2)c2ccc(F)cc2)c(OC)c1 (stereo not drawn) | ? | -20[8 µM] | 119 | 72
O=C(NC1CCCN(Cc2ccc(Cl)cc2)C1)c1ccccc1C(F)(F)F (stereo not drawn) | -47 | / | / | /
OC(CN1c2ccccc2Sc2ccccc21)Cn1nnc2ccccc21 (stereo not drawn) | 76* | / | 44 | 15
CC1(C)OC(C)(C)/C(=C\c2ccc(OCC(N)=O)cc2)C1=O | -46 | / | / | /
Brc1ccc(N/N=C(/N=Nc2nn[nH]n2)c2ccccc2)cc1 | -97 | / | / | /
COc1ccccc1C(=O)Nc1ccc2c(c1)C(=O)N(C)C[C@H](OC)[C@H](C)CN(CC1CC1)[C@@H](C)CO2 | -52 | / | / | /
C[C@@H]1CN([C@@H](C)CO)S(=O)(=O)c2ccc(-c3ccc(C#N)cc3)cc2O[C@H]1CN(C)C(=O)CN(C)C | -41 | / | / | /
O=C(C[C@@H]1C[C@@H]2c3cc(NC(=O)Nc4ccccc4F)ccc3O[C@@H]2[C@H](CO)O1)NCc1ccc(Oc2ccccc2)cc1 | -41 | / | / | /
CC(=O)Nc1nonc1-c1nc2ccccc2n1Cc1ccccc1 | 61* | -7 | 11 | ?
O=C1CC2CS(=O)(=O)CC2N1c1ccc(Cl)cc1Cl (stereo not drawn) | -56 | / | / | /
CO[C@H]1CN(C)C(=O)c2cc(NS(C)(=O)=O)ccc2OC[C@H](C)N(C(=O)NC(C)C)C[C@H]1C | -48 | / | / | /
O=C(c1cccs1)N1CCN(c2nnc(-c3ccccc3)c3ccccc23)CC1 | 69* | 19 | -6.8[8 µM] | 34
NS(=O)(=O)c1ccc(CCNC2CC(=O)N(Cc3ccccc3)C2=O)cc1 (stereo not drawn) | -46 | / | / | /
O=S(=O)(c1ccc2[nH]ccc2c1)N1CCCCCC1 | -68 | / | / | /
Cc1cc2c(cc1S(=O)(=O)N1CCc3ccccc31)NC(=O)CO2 | ? | / | 19 | 15
CCc1ccc(C(=O)CN(C#N)c2nc(C)cc(C)n2)cc1 | -49 | / | / | /
CC(=O)N(Cc1ccc(F)cc1)C1=C(NCCc2ccccc2)C(=O)c2ccccc2C1=O | -84 | / | / | /
Cc1ccc(-c2nnc(Nc3ccc4c(c3)OCO4)c3ccccc23)cc1S(=O)(=O)NCCO | 94* | 44 | 113 | 63
CC(NCc1cccs1)C(=O)NC1CCCCC1 (stereo not drawn) | -45 | / | / | /
SMILES | PGC1a acetyl up | G6PC hep suppr | Hep PCK1 suppr | PGC1a hep suppr
CCCN(C)C[C@@H]1Oc2cc(C#C[C@H](C)O)ccc2S(=O)(=O)N([C@H](C)CO)C[C@@H]1C | -50 | / | / | /
Cc1cc(C)c2c(-n3cccc3)c(C(=O)NNS(=O)(=O)c3ccccc3)sc2n1 | 173* | / | / | ?
C[C@H](CO)N1C[C@H](C)[C@H](CN(C)S(=O)(=O)c2cn(C)cn2)OCCCC[C@H](C)Oc2ccc(NC(=O)Nc3cccc4ccccc34)cc2C1=O | -52 | / | / | /
CCN(C(=O)CN1CCN(c2ccccc2O)CC1)c1c(N)n(Cc2ccccc2)c(=O)[nH]c1=O | -50 | / | / | /
CCOc1cc(/C=N/N=C(N)N)ccc1OCc1ccc(Cl)cc1 | -56 | / | / | /
C[C@@H]1CN([C@H](C)CO)C(=O)c2c(c3ccccc3n2C)-c2ccccc2CO[C@@H]1CN(C)C(=O)Nc1ccccc1C(F)(F)F | 96* | 10 | 17 | 117
COc1ccc(C(CNC(=O)c2cccc(N(C)C)c2)N2CCCC2)cc1 (stereo not drawn) | -47 | 176 | 121 | 28
CCCNC(=O)N(C)C[C@H]1Oc2cc(C#CCC(C)C)ccc2S(=O)(=O)N([C@@H](C)CO)C[C@H]1C | -51 | / | / | /
C[C@H]([C@@H](N)C(=O)N[C@@H](C(=O)O)[C@@H]1O[C@H](n2ccc(=O)[nH]c2=O)[C@@H](O)[C@H]1O)[C@@H](O)c1ccc(O)cn1 | -46 | / | / | /
O=C(Nc1ccc(F)cc1)C1CCCN1S(=O)(=O)c1cccc2nsnc12 (stereo not drawn) | -41 | / | / | /
C=C1CCN(c2ccc(C(=O)NCc3ccccc3)cc2[N+](=O)[O-])CC1 | -44 | / | / | /
O=C(CCC1CCCN(C(=O)c2cc(C3CC3)[nH]n2)C1)N1CCN(c2ccccn2)CC1 (stereo not drawn) | -98 | / | / | /
COc1ccc(C(=O)/C(=C\c2ccco2)N2C=CC=CC2=C(C#N)C#N)cc1 | -71 | / | / | /
CCCCCCC[C@@H](C/C=C/CCC(=O)O)OC | -45 | / | / | /
Cc1ccc(-c2nnc(N3CCN(C(=O)COc4ccccc4)CC3)c3ccccc23)cc1 | 94* | 360 | / | 121
COc1ccc(N(C(=O)c2csnn2)C(C(=O)NC2CCCC2)c2cccs2)cc1 (stereo not drawn) | 53* | 33 | / | ?
CCCCNC(=O)C1CCN(Cc2ccccn2)CC1 | -46 | / | / | /
Cc1ccc(S(=O)(=O)N(C)C[C@H]2Oc3cc(C#Cc4ccncc4)ccc3S(=O)(=O)N([C@H](C)CO)C[C@H]2C)cc1 | -44 | / | / | /
S=C1NC2=C(CCCC2=C2SCCS2)C(c2ccccc2)N1 (stereo not drawn) | -41 | / | / | /
CN(c1cccc(NS(=O)(=O)c2cccs2)c1)S(C)(=O)=O | -51 | / | / | /
CCSC1=N/C(=C\c2ccccc2)C(=O)N1c1ccc(OC)cc1 | -51 | / | / | /
CCOc1ccc(N(C)S(=O)(=O)c2cc(-c3cc(C)no3)ccc2OC)cc1 | 54* | 23 | 61 | 57
Cc1ccc(C)c(NC(=S)Nc2cccc3cnccc23)c1 | -51 | / | / | /
O=C(COc1ccc(Cl)cc1Cl)NCCCN1CCOCC1 | -41 | / | / | /
O=[N+]([O-])c1ccccc1-c1ccc(C(=S)N2CCN(c3ccccc3)CC2)o1 | -41 | / | / | /
SMILES | PGC1a acetyl up | G6PC hep suppr | Hep PCK1 suppr | PGC1a hep suppr
O=C(C[C@H]1CC[C@H](NC(=O)NC2CCCCC2)[C@H](CO)O1)NCc1ccc(Cl)cc1 | -54 | / | / | /
CC1(C)CC(=O)C(C=NCC(N)=O)=C(O)C1 | -52 | / | / | /
COc1ccc(-c2[nH]ncc2-c2ccc3c(c2)OCCO3)c(O)c1 | -53 | / | / | /
CCOc1ccnc(OCC)c1Br | -44 | / | / | /
N#Cc1cc2c(=O)n3ccccc3nc2n(Cc2cccnc2)c1=O | -49 | / | / | /
COCCCNC(=O)c1ccc(Cn2c(=O)c3ccccc3n(Cc3ccccc3C)c2=O)cc1 | -52 | / | / | /
COc1ccc(NC(=O)N[C@H]2CC[C@@H](CCn3cc(-c4ccccc4F)nn3)O[C@H]2CO)cc1 | -50 | / | / | /
C[C@H](CO)N1C[C@H](C)[C@@H](CN(C)Cc2ccc(C(F)(F)F)cc2)Oc2ccc(NS(=O)(=O)c3ccc(F)cc3)cc2C1=O | -103 | / | / | /
C[C@@H]1CN([C@H](C)CO)C(=O)c2cc(N(C)C)ccc2O[C@@H](C)CCCCO[C@H]1CN(C)C(=O)Nc1ccccc1 | 67* | -5[23.5 µM] | -7.9[23.5 µM] | 17
O=C(/C=C/c1ccc(F)cc1)NNC(=O)CCN1CCN(Cc2ccccc2)CC1 | -52 | / | / | /
c1ccc(-c2c(-c3ccccc3)n(Cc3ccco3)c3ncnc(NCCCn4ccnc4)c23)cc1 | 125* | 267[8 µM] | 216 | 88
CO[C@@H]1CN(C)C(=O)c2cc(NC(C)=O)ccc2OC[C@H](C)N(C(=O)c2cccnc2)C[C@H]1C | -49 | / | / | /
CCc1c(C(=O)NC2CCCCC2)[nH]c(C)c1C(C)=O | -93 | / | / | /
COc1cccc(NC(=O)N2CCN(c3cccc(C)c3)C(C)C2)c1 (stereo not drawn) | -45 | / | / | /
COC(=O)C[C@@H]1C[C@H]2c3cc(NC(=O)Nc4ccc(C(F)(F)F)cc4)ccc3O[C@H]2[C@H](CO)O1 | ? | 6[23.5 µM] | -9.5[23.5 µM] | 25
CCOC(=O)C1(Cc2cccc(Cl)c2)CCCN(C(=O)c2cccnc2)C1 (stereo not drawn) | -97 | / | / | /
